Bioassay records as filed in PubChem BioAssay.
Only some compounds are listed: those with a hit (about 3.6% of all), similar ones and a draw of the others.
PfHsp90 set2: growth inhibition of PfHsp90-expressing yeast, primary screen, antimalarial PfHsp90 inhibitor project, S. cerevisiae, BacTiter-Glo luminescence, single point, set 2 | BacTiter-Glo ATP, 48 h; yeast lacking PDR1 and PDR3 efflux regulators | inhibition, % at 9.4 µM | AID 504621, 2011 | 310,000 compounds, 0.32% hits;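 active means every replicate shows inhibition above about 80%, whatever the replicate mean, limit read from the data; inconclusive means mean inhibition reaches the set limit but some replicate falls short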
SKKanGAS inh: S. pyogenes SKKanGAS growth inhibitors in kanamycin, primary screen, streptokinase expression inhibitor project, SKKanGAS strain, BacTiter-Glo luminescence; 6 h; inhibition, % at 7.5 µM; 300,000 compounds, 1.3% hits;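 active means mean replicate score, as percent of positive control median, at least 50; inconclusive means mean below 50 but one replicate at or above 50; inactive means mean and every replicate below 50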;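 further: strain carries kanamycin resistance gene driven by streptokinase promoter and grows in 40 µg/ml kanamycin; loss of luminescence reflects streptokinase promoter inhibition or plain growth inhibition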
CSC inhib: cancer stem cell viability inhibitors, primary screen, luminescence; 300,000 compounds, 1.1% hits; cancer stem cell-like cells viability; AID 2717, 2010; inhibition, % at 7.5 µM; in the data active means inhibition above about 75%; inconclusive means no clear call, values can overlap the other calls; tested in HMLE shEcad cells
T cruzi repl: inhibitors of intracellular T. cruzi growth, primary screen, luminescence, NIH3T3 host cells | AID 1885, 2009 | 300,000 compounds, 1.4% hits | inhibition, % (concentration not given with the values) | T. cruzi beta-gal in NIH3T3, 90 h;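 active means mean inhibition across valid replicates above about 55%, limit read from the data; inconclusive means mean below that limit but half or more replicates reach it; inactive means mean below it, under half of replicates reach it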;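 further: signal also drops with host cell toxicity which is not excluded here; higher percent means less beta-gal luminescence so fewer parasites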
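Incubation – ≥90 h infection period, 3 h prior cell attachment · System – NIH/3T3 fibroblasts plus reporter T. cruzi · Doses – compound pinned at 50 nL/well, DMSO · Read-out basis – percent inhibition of parasite-derived β-gal signal · Signal – luminescent β-galactosidase signal after 60 min lysis · Also added – 5000 T. cruzi trypomastigotes/well · Medium – Low-serum DMEM with 2% FBS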
Beta apoptosis: inhibitors of cytokine-induced beta cell apoptosis, primary screen, luminescence; INS-1E cytokine-induced death, ATP luminescence, 48 h; percent of positive-control rescue, neutral wells zero; protection from apoptosis, % (concentration not given with the values); 300,000 compounds, 0.8% hits; AID 435005, 2010;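 active means Every replicate reaches about 75%, or at least half do and their mean reaches it too, limit read from the data; inconclusive means At least half of replicates reach the limit but their mean does not; inactive means Under half of replicates reach the limit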;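 further: higher means more ATP so stronger rescue from cytokine killing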
HIF activator: HIF pathway transcriptional activators, primary screen, cell-based, U2OS HRE-luciferase, luminescence; U2OS HRE-luciferase reporter; normalized: DMSO 0%, desferrioxamine 100%; activation, % at 7.5 µM (by protocol); 300,000 compounds, 0.32% hits; AID 1910, 2009;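 active means mean activation of at least 10% of the iron chelator positive control signal, with at least half of replicates also reaching 10%; inconclusive means mean and replicate majority disagree about reaching 10%; inactive means mean and most replicates under 10%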
Each line names hits and unclear results; the compound was inactive in the other large screens.

O=C(N/N=C/c1cc(Br)c(O)c(Br)c1O)c1cccnc1	none
O=C(N/N=C/c1c(O)ccc2ccccc12)c1ccc[n+](CCO)c1	none
CSc1ccccc1NC(=O)COC(=O)c1cnc(C)cn1	none (no result: PfHsp90 set2, SKKanGAS inh, T cruzi repl, HIF activator)
CCOC(=O)c1c(NC(=O)CN2C(=O)NC3(CCCCC3C)C2=O)sc(C)c1CC (stereo not drawn)	T cruzi repl 66
S=c1[nH]nc(-c2cc(-c3ccccc3)n[nH]2)n1/N=C/c1cccc(Cl)c1	SKKanGAS inh 60
Cc1c(Cl)cccc1Nc1nc(NCCO)c2ccccc2n1	T cruzi repl 56.5
OC(c1cccc(Cl)c1)c1nccc2ccccc12 (stereo not drawn)	none
CC(C)Oc1ccc(C(=O)Nc2cc(S(=O)(=O)N3CCOCC3)ccc2N2CCOCC2)cc1	none (no result: SKKanGAS inh, CSC inhib, T cruzi repl, Beta apoptosis, HIF activator)
CC(C)N(C(=O)[C@H]1C[C@H](CC(=O)NCCN2CCOCC2)C(=O)N2CCc3c([nH]c4ccc(Cl)cc34)[C@]12C)C(C)C	none (no result: SKKanGAS inh, CSC inhib, T cruzi repl, Beta apoptosis, HIF activator)
CSCCC1NC(=O)C(C(C)=NNC(N)=O)=C1O (stereo not drawn)	none (no result: SKKanGAS inh, CSC inhib, T cruzi repl, Beta apoptosis, HIF activator)
CCOc1ccc(OCC)c(NC(=O)CN2CCN(c3cc(C)ccc3C)CC2)c1	T cruzi repl 70.1
Oc1c(C(c2ccccc2)N2CCOCC2)ccc2ccccc12 (stereo not drawn)	PfHsp90 set2 101.1 (no result: SKKanGAS inh, CSC inhib, T cruzi repl, Beta apoptosis, HIF activator)
CCC(C)(C)c1ccc(OCCCC[n+]2ccc(C)cc2)c(C(C)(C)CC)c1	CSC inhib 105.7, Beta apoptosis 115.0 (no result: PfHsp90 set2)
COc1cccc2sc3cc(NCc4ccc(C)o4)ccc3c(=O)c12	none (no result: SKKanGAS inh, T cruzi repl, HIF activator)
Cc1ccc2nc(C3CCCN(C(=S)Nc4ccccc4C)C3)[nH]c2c1 (stereo not drawn)	T cruzi repl 67
CCCc1cc(=O)oc2c3c(c4c(c12)OC(C)(C)C=C4)OC(C)C(C)C3O (stereo not drawn)	T cruzi repl 55
CC(NC(=O)c1ccc([N+](=O)[O-])o1)C12CC3CC(CC(C3)C1)C2 (stereo not drawn)	SKKanGAS inh 57, CSC inhib 97 (no result: Beta apoptosis)
CCCC(C(=O)Nc1ccc(S(=O)(=O)N2CCCC2)cc1)c1ccccc1 (stereo not drawn)	none (no result: Beta apoptosis)
CCOCCCNC(=O)/C(C#N)=C/c1ccc([N+](=O)[O-])o1	CSC inhib active, T cruzi repl 74.3
Cn1c(COc2ccccc2)nnc1SCC(=O)Nc1nnc(C2CC2)s1	none (no result: SKKanGAS inh, CSC inhib, T cruzi repl, Beta apoptosis, HIF activator)
CCCCCCOC(=O)C(C#N)c1nc2ccccc2nc1N1CCN(C)CC1 (stereo not drawn)	T cruzi repl 68
Cc1nc(Nc2nc(CSc3nc4ccccc4[nH]3)cc(=O)[nH]2)nc2ccccc12	CSC inhib 195
COc1ccc(Nc2nc(N)c([N+](=O)[O-])c(NCCO)n2)cc1	none (no result: PfHsp90 set2)
Fc1cccc(CNc2ncnc3cc(Cl)ccc23)c1F	none
O=C(CSc1nc2nc(-c3cccs3)cc(C(F)(F)F)c2c(=O)[nH]1)Nc1ccc(F)c(F)c1	SKKanGAS inh 88.4, CSC inhib 104.1
O=C1/C(=N\S(=O)(=O)c2cccs2)C([n+]2ccccc2)=C([O-])c2ccccc21	Beta apoptosis 97
O=C(CCN1CCCCC1)N/N=C/c1c[nH]c2ccccc12	none (no result: Beta apoptosis)
COc1ccc(-c2csc(NNC3=NCCCCC3)n2)cc1	HIF activator 205.3 (no result: PfHsp90 set2)
CC1(O)CC(c2ccc(Cl)cc2)=NN1C(=O)c1ccc([N+](=O)[O-])cc1 (stereo not drawn)	CSC inhib 86
COc1ccc(S(=O)(=O)CCC(=O)N2CCN(c3ccc(C(C)=O)cc3)CC2)cc1	none (no result: HIF activator)
O=C(NNC(=O)c1ccccn1)c1cccc([N+](=O)[O-])c1	none
COc1ccc2nc(NNC(=O)c3cc(=O)c4ccccc4o3)sc2c1	SKKanGAS inh 50
Cc1cc(OCCOCCN(C)CCO)cc(C)c1Cl	none
CC(=O)N1CCN(C(c2ccccc2)c2ccccc2)CC1	none (no result: CSC inhib, T cruzi repl, Beta apoptosis, HIF activator)
CCc1c(C)c(C#N)c2nc3ccccc3n2c1NC	none
COc1ccc(-c2cc(C3CCN(Cc4cccc(C(F)(F)F)c4)CC3)[nH]n2)cc1	SKKanGAS inh inconclusive, T cruzi repl 62.3
O=c1cc(-c2c(F)c(F)c(F)c(F)c2F)oc2ccccc12	none
O=[N+]([O-])c1ccc(N2N=C(c3ccccc3)CC2c2ccccc2O)cc1 (stereo not drawn)	PfHsp90 set2 108, SKKanGAS inh 98, CSC inhib 102, T cruzi repl 63
COc1ccc(S(=O)(=O)N2CCCCC2)cc1NC(=O)c1cnc(C)cn1	none (no result: SKKanGAS inh, CSC inhib, T cruzi repl, HIF activator)
CCN(CC)c1ccc(NC(=O)c2ccccn2)cc1S(=O)(=O)Nc1ccccc1OC	none (no result: SKKanGAS inh, CSC inhib, T cruzi repl, Beta apoptosis, HIF activator)
CC1CCN(c2nc3ccccc3nc2C(C#N)C(=O)NC2CCCCC2)CC1 (stereo not drawn)	SKKanGAS inh 68 (no result: PfHsp90 set2)
O=C(COC(=O)CNS(=O)(=O)c1c(Cl)cccc1Cl)Nc1cccnc1Cl	none (no result: Beta apoptosis)
C=C[C@H](Cc1ccccc1)N(Cc1ccccc1)S(=O)(=O)N(Cc1ccccc1)[C@H](C=C)Cc1ccccc1	Beta apoptosis 82.0 (no result: SKKanGAS inh, T cruzi repl, HIF activator)
CN1CCc2nc(SCC(=O)Nc3cccc(F)c3)c(C#N)c(-c3cccs3)c2C1	T cruzi repl 54.5
COc1ccc(-n2cc(CN(C)C(C)c3ccncn3)c(-c3cccc(F)c3)n2)cc1 (stereo not drawn)	T cruzi repl 66.4 (no result: PfHsp90 set2)
CC[C@@]1(C(=O)OC)N[C@H](CN(C)S(=O)(=O)c2ccc(C(C)(C)C)cc2)[C@@H]2C(=O)N(C)C(=O)[C@@H]21	none (no result: SKKanGAS inh, CSC inhib, T cruzi repl, Beta apoptosis, HIF activator)
CCC1(CC)SCCNC1=O	none (no result: SKKanGAS inh, CSC inhib, T cruzi repl, Beta apoptosis, HIF activator)
Cc1ccc(S(=O)(=O)N(CC(=O)Nc2ccc(Cl)c([N+](=O)[O-])c2)C2CCCCC2)cc1	T cruzi repl 58.6
COc1ccccc1C(=O)Nc1nnc(S(=O)(=O)N2CCN(c3ccc(F)cc3)CC2)s1	SKKanGAS inh 54.1
CC(Oc1ccc(Cl)cc1Cl)C(=O)Nc1ccc2oc(-c3ccncc3)nc2c1 (stereo not drawn)	SKKanGAS inh 51 (no result: PfHsp90 set2)
CCOC(=O)/C(=C\c1ccccc1)C(=O)c1cc(C(C)=O)c(Nc2ccccc2)s1	CSC inhib 76.2, T cruzi repl 54.6, Beta apoptosis 97.9
O=C(CSc1nc(-c2ccc(Cl)cc2)[nH]c(=O)n1)Nc1cccc(Cl)c1	SKKanGAS inh 58.5
